{"data": "Experimental data from different studies", "SLC6A3": "Sodium-dependent dopamine transporter (SLC6A3, Homo sapiens, UniProt Q01959)", "DRD3": "D(3) dopamine receptor (DRD3, Homo sapiens, UniProt P35462)", "CA12": "Carbonic anhydrase 12 (CA12, Homo sapiens, UniProt O43570)", "note": "Compare with care: the assays were run in different laboratories."}
{"Structure (SMILES)": "CCOC(=O)[C@@]12C[C@@H]1[C@@H](n1cnc3c(Nc4ccccc4)nc(C#Cc4ccc(Cl)s4)nc31)[C@H](O)[C@@H]2O", "target": "SLC6A3", "effect on": "ligand displacement", "method": "radioligand", "endpoint": "Ki", "result": "1.4 µM"}
{"Structure (SMILES)": "Cc1[nH]c(C)c(S(=O)(=O)Nc2ccc(C(=O)C(F)(F)F)c(Cl)c2)c1C(=O)N1CCC(F)(F)C1", "target": "DRD3", "effect on": "G protein activation", "mode": "antagonist", "method": "BRET", "endpoint": "IC50", "result": "14.3 µM"}
{"Structure (SMILES)": "OCc1ccccc1O[C@@H]1O[C@H](CO)[C@@H](O)[C@H](O)[C@H]1O", "target": "Taste receptor type 2 member 16 (TAS2R16, Homo sapiens, UniProt Q9NYV7, N96T)", "effect on": "inositol phosphate", "mode": "agonist", "method": "TR-FRET", "endpoint": "EC50", "result": "5520 µM"}
{"Structure (SMILES)": "N#C[C@@]12C[C@@H]1[C@@H](n1cnc3c(Nc4ccccc4)nc(C#Cc4ccc(Cl)s4)nc31)[C@H](O)[C@@H]2O", "target": "SLC6A3", "effect on": "ligand displacement", "method": "radioligand", "endpoint": "Ki", "result": "1.5 µM"}
{"Structure (SMILES)": "O=C(OCc1cn(-c2ccc([N+](=O)[O-])cc2)nn1)c1ccc(=O)oc1", "target": "CA12", "effect on": "enzyme activity", "mode": "inhibitor", "method": "stopped-flow", "endpoint": "Ki", "result": "62.8 µM"}
{"Structure (SMILES)": "Cc1c(Cl)c(=O)oc2cc(OCCCCSC#N)ccc12", "target": "CA12", "effect on": "enzyme activity", "mode": "inhibitor", "method": "stopped-flow", "endpoint": "Ki", "result": "0.0591 µM"}
{"Structure (SMILES)": "N#CC[C@@]12C[C@@H]1[C@@H](n1cnc3c(NC4CC4)nc(C#Cc4ccc(Cl)s4)nc31)[C@H](O)[C@@H]2O", "target": "SLC6A3", "effect on": "ligand displacement", "method": "radioligand", "endpoint": "EC50", "result": "0.2 µM"}
{"Structure (SMILES)": "O=C(NCc1cn(-c2ccccc2)nn1)c1ccc(=O)oc1", "target": "CA12", "effect on": "enzyme activity", "mode": "inhibitor", "method": "stopped-flow", "endpoint": "Ki", "result": "62 µM"}
{"Structure (SMILES)": "CNc1nc(I)nc2c1ncn2[C@H]1[C@H](O)[C@H](O)[C@]2(CC#N)C[C@H]12", "target": "SLC6A3", "effect on": "ligand displacement", "method": "radioligand", "endpoint": "EC50", "result": "> 10 µM"}
{"Structure (SMILES)": "Cc1ccc(NS(=O)(=O)c2c(C)[nH]c(C)c2C(=O)N2CCC2)cc1Cl", "target": "DRD3", "effect on": "β-arrestin recruitment", "mode": "antagonist", "endpoint": "IC50", "result": "35 µM"}
{"Structure (SMILES)": "O=C(OCc1cn(-c2ccc(Cl)cc2)nn1)c1ccc(=O)oc1", "target": "CA12", "effect on": "enzyme activity", "mode": "inhibitor", "method": "stopped-flow", "endpoint": "Ki", "result": "61.3 µM"}
{"Structure (SMILES)": "NCC(=O)O", "target": "Glutamate NMDA receptor; GRIN1/GRIN2B (GRIN1/GRIN2B, Homo sapiens, UniProt Q05586+Q13224)", "effect on": "ion current", "mode": "agonist", "method": "two-electrode voltage clamp", "setting": "oocytes", "endpoint": "EC50", "result": "0.32 µM"}
{"Structure (SMILES)": "COc1cc(C(F)(F)F)c(Cl)cc1NS(=O)(=O)c1c(C)[nH]c(C)c1C(=O)N1CCC(F)(F)C1", "target": "DRD3", "effect on": "β-arrestin recruitment", "mode": "antagonist", "endpoint": "IC50", "result": "7.2 µM"}
{"Structure (SMILES)": "COc1ccc(OC(=O)c2ccc(=O)oc2)cc1", "target": "CA12", "effect on": "enzyme activity", "mode": "inhibitor", "method": "stopped-flow", "endpoint": "Ki", "result": "1.65 µM"}
{"Structure (SMILES)": "Cc1[nH]cc(S(=O)(=O)Nc2ccc(C(F)(F)F)c(Cl)c2)c1C(=O)N(C)C", "target": "DRD3", "effect on": "G protein activation", "mode": "antagonist", "method": "BRET", "endpoint": "IC50", "result": "6.3 µM"}
{"Structure (SMILES)": "COc1ccc(-n2cc(CNC(=O)c3ccc(=O)oc3)nn2)cc1", "target": "CA12", "effect on": "enzyme activity", "mode": "inhibitor", "method": "stopped-flow", "endpoint": "Ki", "result": "58.7 µM"}
{"Structure (SMILES)": "Cc1[nH]c(C)c(S(=O)(=O)Nc2ccc([N+](=O)[O-])c(Cl)c2)c1C(=O)N1CCC(F)(F)C1", "target": "DRD3", "effect on": "β-arrestin recruitment", "mode": "antagonist", "endpoint": "IC50", "result": "40 µM"}
{"Structure (SMILES)": "CCOC(=O)[C@@]12C[C@@H]1[C@@H](n1cnc3c(NCCCCCc4ccccc4)nc(C#Cc4ccc(Cl)s4)nc31)[C@H](O)[C@@H]2O", "target": "SLC6A3", "effect on": "ligand displacement", "method": "radioligand", "endpoint": "Ki", "result": "3.1 µM"}
